GSK3A inh = inhibitors of human GSK-3 alpha kinase | ADP-Glo luminescence, 60 min | 320,000 tested, 0.1% active | inhibition, % at 10 µM | P49840;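 active means more than half of replicates show inhibition above 20%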;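 further: GST-tagged GSK-3 alpha with peptide substrate and 25 µM ATP; 0% = DMSO neutral wells and 100% = GW8510 positive control wells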
Target sequence (P49840 whole entry, looked up): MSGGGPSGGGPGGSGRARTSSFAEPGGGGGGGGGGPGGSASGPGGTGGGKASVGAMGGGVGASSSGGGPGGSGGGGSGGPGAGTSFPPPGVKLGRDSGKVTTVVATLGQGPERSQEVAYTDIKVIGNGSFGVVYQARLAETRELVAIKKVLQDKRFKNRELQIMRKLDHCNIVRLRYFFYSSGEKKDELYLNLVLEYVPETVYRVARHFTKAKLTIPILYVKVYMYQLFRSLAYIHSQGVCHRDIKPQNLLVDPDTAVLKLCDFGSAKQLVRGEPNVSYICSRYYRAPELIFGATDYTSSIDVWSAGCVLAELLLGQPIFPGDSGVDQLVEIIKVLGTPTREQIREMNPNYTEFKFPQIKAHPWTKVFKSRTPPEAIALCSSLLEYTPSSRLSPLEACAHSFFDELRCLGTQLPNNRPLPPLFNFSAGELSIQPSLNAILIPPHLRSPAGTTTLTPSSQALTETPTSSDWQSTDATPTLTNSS
CDK5 p35 inh = inhibitors of human CDK5/p35 kinase; Recombinant CDK5/p35, ADP-Glo luminescence, 60 min; inhibition, % at 10 µM; 330,000 tested, 0.01% active; AID 488839;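 active means highest replicate inhibition of at least 50% and at least 75% of replicates reaching 50%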;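 further: plate controls were DMSO neutral control for no effect and GW8510 at 10 µM for full effect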
STK33 kinase inh = blocks human STK33 kinase activity; 320,000 tested, 0.073% active; purified STK33, MBP phosphorylation, ADP-Glo luminescence; inhibition, % at 10 µM;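 active means inhibition at or above 25%, using the most active replicate where run in duplicate; inactive means inhibition below 25%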
HIV Env fusion = HIV envelope-mediated fusion inhibition; HeLa-JRFL Env/CEM21 cell fusion, luciferase; inhibition, % at 12.3 µM; 360,000 tested, 1.1% active; AID 651610;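 active means mean replicate inhibition score of at least 50 and every replicate individually at or above 50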;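 further: 0% = plate neutral controls and 100% = maraviroc near 300 nM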
GSIS activator = primary screen for activators of insulin secretion dependent on glucose, INS-1E cells, GLuc reporter luminescence | activation, % at 16.6 µM | INS-1E GLuc reporter insulin secretion, 2-3 h | 370,000 tested, 0.61% active;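 active means lowest replicate activation of at least 40%, so every replicate reaches that level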;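 further: 0% = median of neutral control wells and 100% = median of IBMX positive control wells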
GSK3B inh = blocks human GSK3beta kinase activity; activity score (negative = inhibition), % at 10 µM; GST-GSK3beta kinase, ADP-Glo luminescence, 60 min; stronger effect = lower value; AID 2097; P49841; 300,000 tested, 0.038% active;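 active means more than half of replicate wells score below -50%, meaning over 50% inhibition versus plate controls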;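 further: 0% = median DMSO wells and -100% = median GW8510 positive control wells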
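test system = GST-tagged human GSK3beta kinase, cell-free | reagent = 25 µM ATP with peptide substrate | dosing = one dose of 10 µM per compound | schedule = 60 min reaction, RT | detection = luminescent ADP-Glo measurement of ADP formed | control set = DMSO neutral wells and GW8510 at 20 µM as positive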
* = called active by the depositor; · = not tested or not shown; [ ] = another dose, or the depositor's remark. This is a sample that favours compounds with a hit; in the whole collection about 1.4% have one here.

SMILES	GSK3A inh	CDK5 p35 inh	STK33 kinase inh	HIV Env fusion	GSIS activator	GSK3B inh
O=C(C[C@H]1CC[C@@H](NC(=O)Nc2ccccc2F)[C@@H](CO)O1)NCc1ccc(F)cc1	·	·	·	·	-6.3	·
COc1ccc(CCNC(=S)NCCc2ccc(OC)c(OC)c2)cc1OC	8.6	-1.3	1.2	4.8	7.1	-6.1
Cc1noc(C)c1S(=O)(=O)NC(=O)C1(C)CCN1C(=O)C1(c2ccc(Cl)cc2)CCC1 (configuration not stated)	·	·	·	-7.5	55.3*	·
C[C@@H]1CN([C@H](C)CO)C(=O)c2cc(NC(=O)C3CCCCC3)ccc2O[C@H]1CN(C)CC1CCCCC1	·	·	·	14.5[16.7 µM]	-2.8	·
COc1ccccc1N(C)S(=O)(=O)c1ccc(Cl)c(C(=O)NNC(=O)c2ccccc2O)c1	0.1	-1.8	-0.5	-2.4	-23.4	4.9
Cc1ccc(S(=O)(=O)N(C)C[C@@H]2Oc3ccc(NC(=O)Nc4ccc5c(c4)OCO5)cc3C(=O)N([C@H](C)CO)C[C@@H]2C)cc1	·	·	·	60.1*[16.7 µM]	-19.6	·
CCS(=O)(=O)NCC[C@@H]1CC[C@@H](NC(=O)Cc2ccccn2)[C@@H](CO)O1	·	·	·	2.3[16.7 µM]	12.7	·
CCCCNCC1CCCO1 (configuration not stated)	-1.5	1.6	-0.3	1.2	41.4*	9.9
O=S1(=O)CCO[C@H]2Cc3ccccc3[C@H]2N1Cc1ccc(F)cc1	-2.1	-1.2	0.5	-31.8	-7.9	-4.6
CCn1c(=O)n(CC(=O)NCc2ccco2)c(=O)c2ccccc21	0.5	-0.9	3.5	·	·	1.1
O=C(NCc1ccccc1)C(c1ccco1)N1CCN(C(=O)C2CCCO2)CC1 (configuration not stated)	·	·	·	11.8	-10.0	·
C[C@H](CO)N1C[C@H](C)[C@@H](CN(C)C)Oc2ccc(NS(=O)(=O)c3ccc(Cl)cc3)cc2CC1=O	·	·	·	·	11.9	·
O=C(NCCc1ccccc1)c1ccc2c(c1)OCCO2	-0.6	-3.0	0.7	92.2*	·	-1.5
COc1ccc(-c2cc3ccccc3oc2=O)cc1NC(=S)NC(=O)c1ccc2c(c1)OCCO2	0.6	-0.4	-0.7	-217.8	93.9*	2.4
CN(C)CCCNC(=O)C[C@@H]1CC[C@@H](NC(=O)c2ccccc2F)[C@@H](CO)O1	·	·	·	-2.5[16.7 µM]	-4.9	·
COc1ccc(/C=C2\CCC(C3CCCC3)C2=O)cc1Cn1cccn1 (configuration not stated)	·	-2.4	·	17.1	16.0	2.6
C[C@@H]1CN([C@@H](C)CO)C(=O)c2cccc(NC(=O)Nc3ccc(C(F)(F)F)cc3)c2O[C@H]1CN(C)Cc1ccc(C(F)(F)F)cc1	·	·	·	76.3*[16.7 µM]	-2.6	·
COc1ccc(CCNC(=O)CCc2nc3ccccc3[nH]2)cc1OC	-3.8	1.5	-1.3	3.2	90.3*	-0.3
C[C@@H](Oc1ccccc1)c1nnn(Cc2ccccc2)c1-c1c([C@@H](C)Oc2ccccc2)nnn1Cc1ccccc1	-2.4	·	-1.6	73.1*	·	0.7
C/C(NCCCn1ccnc1)=C(\C#N)C(N)=O	51.5*	-0.4	-1.3	·	·	-22.3
CO[C@H]1CN(C)C(=O)c2cc(NC(C)=O)ccc2OC[C@H](C)N(C(=O)CN(C)C)C[C@H]1C	·	·	·	·	3.7	·
Cc1cc(NC(=O)CCCN2C(=O)/C(=C\c3cccs3)SC2=S)no1	·	1.7	·	3.5	54.1*	2.9
COc1ccc(-c2cnc3c(c2)C(=O)N([C@H](C)CO)C[C@H](C)[C@H](CN(C)Cc2cccnc2)O3)cc1	·	·	·	-2.1[16.7 µM]	-0.2	·
c1ccc(C2Nc3ccccc3-c3nc4ccccc4n32)cc1 (configuration not stated)	-2.7	-0.5	1.6	14.9	·	0.8
CCN(CC)C(=O)C1(P(=O)(c2ccccc2)c2ccccc2)CCC1	-3.0	·	-1.8	21.3	89.7*	-2.0
SMILES	GSK3A inh	CDK5 p35 inh	STK33 kinase inh	HIV Env fusion	GSIS activator	GSK3B inh
CC1(C(=O)NS(=O)(=O)c2ccccc2Cl)CCN1C(=O)C1(c2ccccc2)CCCC1 (configuration not stated)	·	·	·	-1.3	92.2*	·
COc1ccccc1CNC(=O)CCS(=O)(=O)Cc1ccc(C)cc1	-2.0	0.7	-1.0	-3.6	88.1*	-0.2
CC(C)C[C@H]1CN([C@@H](Cc2ccc(O)cc2)CN2CCC[C@H]2CN2C(=O)C(=O)NC[C@@H]2Cc2ccccc2)C(=O)C(=O)N1CCc1ccccc1	·	·	·	4.5	·	·
Cc1[nH]nc2c1C(c1ccsc1)C1=C(CC(C)(C)CC1=O)N2 (configuration not stated)	84.3*	8.8	3.8	-36.1	11.2	-76.5*
C=CC[C@H](CC(=O)N(CCO)Cc1ccccc1)C(=O)NC[C@H](OC(=O)[C@@H](CC=C)Cc1ccc(F)cc1)c1ccccc1	-3.1	-1.1	-1.0	68.2*	-7.2	·
COc1ccc(C(=O)N2CCN(c3ccc([N+](=O)[O-])c(NCCc4ccc(OC)c(OC)c4)c3)CC2)cc1	-2.5	-0.6	-2.4	76.8*	-46.2	-2.2
O=C(NCCc1ccccc1)c1ccc2c(c1)OCCCO2	-0.5	1.0	0.7	50.3	8.4	1.3
CC1(C)CC[C@]2(C(=O)n3ccnc3)CC[C@]3(C)[C@H](C(=O)C=C4[C@@]5(C)C=C(C#N)C(=O)C(C)(C)[C@@H]5CC[C@]43C)[C@@H]2C1	·	-0.9	·	109.5*	-26.3	·
O=C(c1sccc1-c1ccccc1)N1CCN(S(=O)(=O)c2ccccc2F)CC1	-2.6	-0.2	1.6	65.8*	-28.5	2.3
CN1CCN(C(=O)C[C@H]2CC[C@H]3[C@@H](COC[C@H](O)CN3Cc3ccc4c(c3)OCO4)O2)CC1	·	·	·	·	2.7	·
C[C@@H]1CN([C@H](C)CO)S(=O)(=O)c2ccc(Br)cc2O[C@@H]1CN(C)Cc1ccccc1	·	·	·	-23.4[16.7 µM]	-8.6	·
O=C(NC(=S)Nc1cccc2[nH]ncc12)c1ccccc1	2.8	-1.0	1.3	4.0	158.6*	-1.8
C[C@H]1CCCCO[C@H](CN(C)Cc2ccc(C(F)(F)F)cc2)[C@@H](C)CN([C@@H](C)CO)C(=O)c2cc(NS(=O)(=O)c3ccc(F)cc3)ccc2O1	·	·	·	68.1*[16.7 µM]	-15.9	·
CN1C(=O)c2cc(NC(=O)c3cccc(F)c3)ccc2OC[C@H]2O[C@@H](CC(=O)O)CC[C@H]21	·	·	·	-20.0[16.7 µM]	3.3	·
O=C1NC[C@H](CCCCN2C[C@H](Cc3ccc(O)cc3)N(Cc3ccccc3)C(=O)C2=O)N(CCc2ccc(O)cc2)C1=O	·	·	·	0.2	-12.2	·
O=C(CCl)Nc1cccc(-c2cnc3ccccc3n2)c1	2.4	1.0	1.8	-212.7	·	-9.3
C[C@@H]1CN([C@@H](C)CO)C(=O)c2cc(C#CC3CCCC3)cnc2O[C@@H]1CN(C)C(=O)C1CC1	·	·	·	·	-10.3	·
C=CC(=O)Nc1cccc(Oc2ncnc3[nH]cc(-c4cnc5ccccc5c4)c23)c1	-0.5	-0.6	2.6	57.1*	·	·

Bioassay records as filed in PubChem.
